For data set [1], the system named is Vesicular stomatitis virus. The data set can be described thus: Antiviral activity against Vesicular stomatitis virus assessed as reduction of virus induced cytopathicity by cell based assay. Type of data set: functional, organism-based. The procedure, abridged: (§1)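 Confluent cell monolayers infected with 100 CCID50 virus, or 20 PFU for plaque assays, then incubated with serial compound dilutions. Host cells listed for the non-HIV panel are HEL fibroblasts, Vero, HeLa, CRFK or MDCK. Cytopathicity is scored, or plaques counted for VZV, once infected untreated controls reach full CPE.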

For data set [2], the system named is Human alphaherpesvirus 3. The data set can be described thus: Antiviral activity against thymidine kinase-deficient Varicella-zoster virus 07/1 assessed as reduction of virus induced cytopathicity by cell based assay. To be noted: for EC50: Human alphaherpesvirus 3, 07/1. The class given is functional, organism-based. In a few lines:
as §1

Data set [3] has as its system Human alphaherpesvirus 2. Nature of the data set: Antiviral activity against Herpes simplex virus 2 strain G assessed as reduction of virus induced cytopathicity by cell based assay. Type of data set: functional, organism-based. As to conditions: for EC50: Human alphaherpesvirus 2, strain G. In a few lines:
as §1

Data set [4] can be described thus: Cytotoxicity against human HEL cells assessed as alteration of cell morphology after 3 days by microscopic analysis. Type of data set: cell-based. In a few lines: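 MCC taken as the lowest compound concentration producing microscopically detectable alteration of HEL fibroblast morphology.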
Data set [5] deals with Mammalian orthoreovirus 1. Nature of the data set: Antiviral activity against Reovirus-1 assessed as reduction of virus induced cytopathicity by cell based assay. The class given is functional, organism-based. In a few lines: (§2)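 Confluent cell monolayers in 96-well plates (HEL, Vero, HeLa, CRFK or MDCK; the cell type per virus is not specified) infected with 100 CCID50 virus or 20 PFU and incubated with serial compound dilutions. Cytopathicity scored once it was complete in untreated infected controls.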

For data set [6], the system named is Human respirovirus 3. The data set can be described thus: Antiviral activity against Human parainfluenza virus 3 assessed as reduction of virus induced cytopathicity by cell based assay. Type of data set: functional, organism-based. In a few lines:
as §2

For data set [7], the system named is HEL. Nature of the data set: Cytotoxicity against human HEL cells after 3 days by coulter counter. The class given is cell-based. As to conditions: 72 h. In a few lines:
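HEL cells seeded at 5 × 10^3 cells/well and allowed to proliferate for 24 h, then exposed to a range of compound concentrations for 3 days at 37 °C. Cells counted with a Coulter counter.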

Data set [8] relates to Vaccinia virus. The data set can be described thus: Antiviral activity against Vaccinia virus Lederle assessed as reduction of virus induced cytopathicity by cell based assay. Type of data set: functional, organism-based. As to conditions: Orthopoxvirus vaccinia. In a few lines:
as §1

Data set [9] has as its system Coxsackievirus B4. The data set can be described thus: Antiviral activity against Coxsackievirus B4 assessed as reduction of virus induced cytopathicity by cell based assay. Type of data set: functional, organism-based. In a few lines: as §2
Data set [10] has as its system Sindbis virus. The data set can be described thus: Antiviral activity against Sindbis virus assessed as reduction of virus induced cytopathicity by cell based assay. The class given is functional, organism-based. In a few lines:
as §2

Data set [11] concerns Punta Toro virus. Nature of the data set: Antiviral activity against Punta Toro virus assessed as reduction of virus induced cytopathicity by cell based assay. Type of data set: functional, organism-based. In a few lines: as §2
The test system of data set [12] is Human alphaherpesvirus 1. Nature of the data set: Antiviral activity against thymidine kinase-deficient acyclovir-resistant Herpes simplex virus 1 strain KOS assessed as reduction of virus induced cytopathicity by cell based assay. The class given is functional, organism-based. As to conditions: for EC50: Human alphaherpesvirus 1, KOS. In a few lines: as §1
Data set [13] deals with Human betaherpesvirus 5. Nature of the data set: Antiviral activity against Human cytomegalovirus Davis assessed as reduction of virus induced cytopathicity by cell based assay. The class given is functional, organism-based. To be noted: for EC50: Human betaherpesvirus 5, Davis. In a few lines:
as §1

In data set [14] the test system is Human alphaherpesvirus 1. Nature of the data set: Antiviral activity against Herpes simplex virus 1 strain KOS assessed as reduction of virus induced cytopathicity by cell based assay. The class given is functional, organism-based. To be noted: for EC50: Human alphaherpesvirus 1, KOS. In a few lines: as §1
Data set [15] concerns Human alphaherpesvirus 3. Nature of the data set: Antiviral activity against Varicella-zoster virus strain OKA expressing thymidine kinase assessed as reduction of virus induced cytopathicity by cell based assay. To be noted: for EC50: Human alphaherpesvirus 3, strain Oka vaccine; for Activity: strain Oka vaccine. Type of data set: functional. In a few lines: as §1
The subject of data set [16] is Respiratory syncytial virus. Nature of the data set: Antiviral activity against Respiratory syncytial virus Long assessed as reduction of virus induced cytopathicity by cell based assay. The class given is functional, organism-based. In a few lines: as §2
In data set [17] the test system is Human betaherpesvirus 5. The data set can be described thus: Antiviral activity against Human cytomegalovirus strain AD169 assessed as reduction of virus induced cytopathicity by cell based assay. The class given is functional, organism-based. In a few lines: as §1
Data set [18] has as its system Human alphaherpesvirus 3. Nature of the data set: Antiviral activity against thymidine kinase-deficient Varicella-zoster virus YS/R assessed as reduction of virus induced cytopathicity by cell based assay. The class given is functional, organism-based.
Data set [19] deals with Human alphaherpesvirus 3. The data set can be described thus: Antiviral activity against Varicella-zoster virus YS expressing thymidine kinase assessed as reduction of virus induced cytopathicity by cell based assay. Type of data set: functional, organism-based.

From ChEMBL document CHEMBL1806434, “Acyclic nucleoside phosphonates with a branched 2-(2-phosphonoethoxy)ethyl chain: efficient synthesis and antiviral activity” (Bioorg Med Chem, 2011) come the findings set out here.

The source made the active and inactive calls. The rule behind the calls is not given here.

`Nc1nc2c(ncn2CCOC(CO)CP(=O)(O)O)c(=O)[nH]1` (stereo not drawn): the outcome in [1], in data set [5], in data set [6], in data set [9], in data set [10] and in data set [11] was inactive. Also, the result in [16] was inactive. In addition, the EC50 in data set [2] is more than 300 µM; in [3] it was 156 µM; in data set [8], more than 300 µM; in [12], 261 µM; in data set [13], 165 µM; in data set [14], 156 µM. Moreover, in data set [15], the EC50 is more than 300 µM. The MCC at 72 h in data set [4] was more than 300 µM. For the same compound, the CC50 in [7] worked out at 300 µM.

Take `Nc1nc(O)c2ncn(COC(CO)CO)c2n1` [GANCICLOVIR]: the half-maximal effective concentration (EC50) in [3] is 0.023 µM; in data set [8], more than 100 µM; in [12] it was 0.12 µM; in [14] it was 0.017 µM. The MCC at 72 h in [4] is more than 394 µM. Besides, in data set [7], the cytotoxic concentration (CC50) was 543 µM.

Turning to `Cc1cn(CCOC(CO)CP(=O)(O)O)c(=O)[nH]c1=O` (stereo not drawn), the result in data set [1], in [2], in [17], in data set [3], in data set [5] and in data set [6] was inactive. Also, the outcome in data set [18], in [8], in data set [9], in [10], in data set [11] and in data set [12] was inactive. The result in [13], in data set [14], in [15], in [19] and in data set [16] was inactive.

In the case of `Cc1cn(CCOC(C)CP(=O)(O)O)c(=O)[nH]c1=O` (stereo not drawn), the outcome in data set [1], in [5], in data set [6], in data set [9], in data set [10] and in data set [11] was inactive. Moreover, the outcome in data set [16] was inactive. For the same compound, the EC50 was 48 µM in [2]; 188 µM in [17] (Human betaherpesvirus 5, AD169); 154 µM in data set [3]; more than 342 µM in data set [8]; more than 342 µM in data set [12]; 248 µM in data set [13]. For the same compound, the results for the concentration for a half-maximal effect (EC50) in [14] and in data set [15] were 171 µM and 47 µM, respectively. Moreover, in [4], the MCC at 72 h is more than 342 µM. Moreover, the 50% cytotoxic concentration (CC50) in data set [7] was more than 342 µM.

Take `Nc1nc2c(ncn2CCOC(COCc2ccccc2)CP(=O)(O)O)c(=O)[nH]1` (stereo not drawn): the result in data set [1], in data set [5], in data set [6], in data set [9], in data set [10] and in [11] was inactive. Further, the result in [16] was inactive. Besides, the concentration giving a half-maximal response (EC50) was 94 µM in data set [2]; more than 240 µM in data set [3]; more than 240 µM in data set [8]; more than 240 µM in data set [12]; more than 240 µM in data set [13]; more than 240 µM in [14]. For the same compound, in data set [15], the concentration for a half-maximal effect (EC50) was 109 µM. Moreover, the MCC at 72 h in [4] is more than 240 µM. This compound also displayed a half-maximal cytotoxic concentration (CC50) in data set [7] of more than 240 µM.

For `Nc1ncnc2c1ncn2CCOC(CO)CP(=O)(O)O` (stereo not drawn), the result in [1], in data set [2], in data set [17], in [3], in data set [5] and in data set [6] was inactive. Also, the result in data set [18], in [8], in data set [9], in data set [10], in [11] and in data set [12] was inactive. The outcome in data set [13], in [14], in data set [15], in data set [19] and in data set [16] was inactive.

Consider `O=c1[nH]cnc2c1ncn2CCOC(CO)CP(=O)(O)O` (stereo not drawn), for which the outcome in data set [1], in [5], in [6], in [9], in [10] and in data set [11] was inactive. Besides, in data set [16], the outcome was inactive. The EC50 in data set [2] was 197 µM; in [3], 315 µM; in data set [8], more than 315 µM; in data set [12], more than 315 µM; in data set [13] it was more than 315 µM; in data set [14], 208 µM. In addition, the EC50 in data set [15] amounted to 88 µM. The MCC at 72 h in data set [4] is more than 315 µM. The compound further showed a half-maximal cytotoxic concentration (CC50) in data set [7] of more than 315 µM.

Take `CC(CP(=O)(O)O)OCCn1cnc2c(N)nc(N)nc21` (stereo not drawn): the outcome in data set [1], in [2], in data set [17], in data set [3], in data set [5] and in data set [6] was inactive. Further, the outcome in [18], in data set [8], in data set [9], in data set [10], in data set [11] and in data set [12] was inactive. In addition, the outcome in data set [13], in [14], in data set [15], in [19] and in data set [16] was inactive.

Regarding `Nc1nc2c(ncn2COCCO)c(=O)[nH]1` [ACYCLOVIR], in [4], the MCC at 72 h was more than 444 µM. The 50% cytotoxic concentration (CC50) in [7] was determined as 1340 µM. In addition, the values for the EC50 in data set [8], in [12] and in data set [14] were more than 250 µM, 7.3 µM and 0.3 µM, respectively.

As for `CC(CP(=O)(O)O)OCCn1ccc(N)nc1=O` (stereo not drawn), the result in [1], in [5], in data set [6], in [9], in data set [10] and in data set [11] was inactive. Further, the outcome in data set [16] was inactive. The EC50 was 168 µM in data set [2]; more than 361 µM in data set [3]; more than 361 µM in [8]; more than 361 µM in data set [12]; more than 361 µM in [13]; more than 361 µM in data set [14]. Moreover, the 50% effective concentration (EC50) in data set [15] turned out to be 130 µM. The MCC at 72 h in data set [4] is more than 361 µM. For the same compound, the half-maximal cytotoxic concentration (CC50) in [7] came to 307 µM.
